Assay results from ChEMBL document CHEMBL2417481, “Regioselective synthesis of 6-substituted-2-amino-5-bromo-4(3H)-pyrimidinones and evaluation of their antiviral activity” (Eur J Med Chem, 2013).

Columns and labels:
Influenza A virus [1] = experiment: Antiviral activity against Influenza A virus H1N1 infected in MDCK cells assessed as reduction in virus-induced cytopathogenicity; format: functional, organism-based
Method in brief: (§1)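 Confluent cell monolayers (Vero, HeLa, HEL or MDCK, as named in each line) were infected with 100 CCID50 of virus while exposed to a range of compound concentrations. Cytopathicity was scored once it was complete in untreated infected controls.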

[2] = Cytotoxicity against human HeLa cells assessed as morphological changes; format: cell-based
[3] = Cytotoxicity against african green monkey Vero cells assessed as morphological changes; format: cell-based; conditions: chlorocebus sabaeus
Human alphaherpesvirus 1 [4] = experiment: Antiviral activity against thymidine kinase negative […] Herpes simplex virus-1 KOS infected in human HEL cells assessed as reduction in virus-induced cytopathogenicity; format: functional, organism-based; conditions: Human alphaherpesvirus 1, KOS; method in brief: as §1
Coxsackievirus B4 [5] = experiment: Antiviral activity against Coxsackievirus B4 infected in african green monkey Vero cells assessed as reduction in virus-induced cytopathogenicity; format: functional, organism-based; conditions: Enterovirus B; method in brief: as §1
Human alphaherpesvirus 2 = experiment: Antiviral activity against Herpes simplex virus-2 G infected in human HEL cells assessed as reduction in virus-induced cytopathogenicity; format: functional, organism-based; conditions: Human alphaherpesvirus 2, strain G; method in brief: as §1
[6] = test system: Mammalian orthoreovirus 1; experiment: Antiviral activity against Reovirus-1 infected in african green monkey Vero cells assessed as reduction in virus-induced cytopathogenicity; format: functional, organism-based; conditions: Mammalian orthoreovirus 1, Vero
Method in brief: (§2)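 Confluent Vero monolayers in 96-well plates were inoculated with 100 CCID50 of virus together with varying compound concentrations. Cytopathicity was scored once it was complete in untreated virus-infected control cultures.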

Human alphaherpesvirus 3 [7] = experiment: Antiviral activity against thymidine kinase negative Varicella-zoster virus 07-1 infected in human HEL cells assessed as reduction in the virus plaque formation; format: functional, organism-based; conditions: Human alphaherpesvirus 3, 07-1, HEL
Method in brief: (§3)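 Confluent HEL fibroblast cultures received 20 PFU of VZV together with varying compound concentrations. Plaque formation was read when it reached completion in untreated virus controls.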

Cytomegalovirus [8] = experiment: Antiviral activity against Cytomegalovirus AD-169 infected in human HEL cells assessed as reduction in virus plaque formation; format: functional, organism-based; conditions: Human betaherpesvirus 5, AD-169, HEL
Method in brief: (§4)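 Confluent HEL fibroblasts were inoculated with 100 PFU of CMV at graded compound concentrations. Plaques were counted once formation was complete in untreated infected controls.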

Influenza B virus = experiment: Antiviral activity against Influenza B virus infected in MDCK cells assessed as reduction in virus-induced cytopathogenicity; format: functional, organism-based; method in brief: as §1
Coxsackievirus B4 [9] = experiment: Antiviral activity against Coxsackievirus B4 infected in human HeLa cells assessed as reduction in virus-induced cytopathogenicity; format: functional, organism-based; conditions: Enterovirus B; method in brief: as §1
Felid alphaherpesvirus 1 = experiment: Antiviral activity against Feline Herpes virus infected in cat CRFK cells assessed as inhibition of virus-induced cytopathic effect by MTS assay; format: functional, organism-based; conditions: Felid alphaherpesvirus 1, CRFK
[10] = Cytotoxicity against cat CRFK cells assessed as cell viability by MTS assay; format: cell-based, Felis catus
Human alphaherpesvirus 1 [11] = experiment: Antiviral activity against Herpes simplex virus-1 KOS infected in human HEL cells assessed as reduction in virus-induced cytopathogenicity; format: functional, organism-based; conditions: Human alphaherpesvirus 1, KOS; method in brief: as §1
Human alphaherpesvirus 3 [12] = experiment: Antiviral activity against thymidine kinase positive Varicella-zoster virus OKA infected in human HEL cells assessed as reduction in virus plaque formation; format: functional, cell-based, Human herpesvirus 3 strain Oka vaccine; conditions: Human alphaherpesvirus 3, OKA; method in brief: as §3
[13] = Cytotoxicity against human HEL cells assessed as morphological changes; format: cell-based
Cytomegalovirus [14] = experiment: Antiviral activity against Cytomegalovirus Davis infected in human HEL cells assessed as reduction in virus plaque formation; format: functional, organism-based; conditions: Human betaherpesvirus 5, Davis; method in brief: as §4
Feline coronavirus = experiment: Antiviral activity against Feline coronavirus infected in cat CRFK cells assessed as inhibition of virus-induced cytopathic effect by MTS assay; format: functional, organism-based; conditions: Alphacoronavirus 1, CRFK
Influenza A virus [15] = experiment: Antiviral activity against Influenza A virus […] infected in MDCK cells assessed as reduction in virus-induced cytopathogenicity; format: functional, organism-based; method in brief: as §1
[16] = Cytotoxicity against MDCK cells assessed as morphological changes; format: cell-based, Canis lupus familiaris; conditions: dog
Punta Toro virus = experiment: Antiviral activity against Punta Toro virus infected in african green monkey Vero cells assessed as reduction in virus-induced cytopathogenicity; format: functional, organism-based; method in brief: as §1
[17] = test system: Vesicular stomatitis virus; experiment: Antiviral activity against Vesicular stomatitis virus infected in human HeLa cells assessed as reduction in virus-induced cytopathogenicity; format: functional, organism-based; method in brief: as §1
Sindbis virus = experiment: Antiviral activity against Sindbis virus infected in african green monkey Vero cells assessed as reduction in virus-induced cytopathogenicity; format: functional, organism-based; method in brief: as §1
[18] = test system: Respiratory syncytial virus; experiment: Antiviral activity against Respiratory syncytial virus Long infected in human HeLa cells assessed as reduction in virus-induced cytopathogenicity; format: functional, organism-based; method in brief: as §1
Human respirovirus 3 = experiment: Antiviral activity against Parainfluenza virus 3 infected in african green monkey Vero cells assessed as reduction in virus-induced cytopathogenicity; format: functional, organism-based; conditions: Human respirovirus 3, Vero; method in brief: as §2
[19] = test system: Vesicular stomatitis virus; experiment: Antiviral activity against Vesicular stomatitis virus infected in human HEL cells assessed as reduction in virus-induced cytopathogenicity; format: functional, organism-based; method in brief: as §1

Row | SMILES | EC50 (Influenza A virus [1]) | MCC [2] | MCC [3] | EC50 (Human alphaherpesvirus 1 [4]) | EC50 (Coxsackievirus B4 [5]) | EC50 (Human alphaherpesvirus 2) | EC50 [6] | EC50 (Human alphaherpesvirus 3 [7]) | EC50 (Cytomegalovirus [8]) | EC50 (Influenza B virus) | EC50 (Coxsackievirus B4 [9]) | EC50 (Felid alphaherpesvirus 1) | MCC [10] | EC50 (Human alphaherpesvirus 1 [11]) | EC50 (Human alphaherpesvirus 3 [12]) | MCC [13] | EC50 (Cytomegalovirus [14]) | EC50 (Feline coronavirus) | EC50 (Influenza A virus [15]) | MCC [16] | also measured
1 | CCCc1nc(N)[nH]c(=O)c1Br | > 100 µM | > 100 µM | > 100 µM | > 100 µM | > 100 µM | > 100 µM | > 100 µM | > 100 µM | > 100 µM | > 100 µM | > 100 µM | > 100 µM | > 100 µM | > 100 µM | > 100 µM | > 100 µM | > 100 µM | > 100 µM | > 100 µM | > 100 µM | EC50 (Punta Toro virus): > 100 µM; EC50 [17]: > 100 µM; EC50 (Sindbis virus): > 100 µM; EC50 [18]: > 100 µM; EC50 (Human respirovirus 3): > 100 µM; EC50 [19]: > 100 µM
2 | CCCCc1nc(N)[nH]c(=O)c1Br | > 100 µM | 100 µM | > 100 µM | > 100 µM | > 100 µM | > 100 µM | > 100 µM | > 20 µM | > 20 µM | > 100 µM | > 20 µM | > 100 µM | > 100 µM | > 100 µM | > 20 µM | ≥ 100 µM | > 20 µM | > 100 µM | > 100 µM | > 100 µM | EC50 (Punta Toro virus): > 100 µM; EC50 [17]: 10 µM; EC50 (Sindbis virus): > 100 µM; EC50 [18]: > 20 µM; EC50 (Human respirovirus 3): > 100 µM; EC50 [19]: > 100 µM
3 | CCCCCc1nc(N)[nH]c(=O)c1Br | > 100 µM | 20 µM | > 100 µM | > 100 µM | > 100 µM | > 100 µM | > 100 µM | > 4 µM | > 4 µM | > 100 µM | > 4 µM | > 100 µM | > 100 µM | > 100 µM | > 4 µM | > 20 µM | > 4 µM | > 100 µM | > 100 µM | > 100 µM | EC50 (Punta Toro virus): > 100 µM; EC50 [17]: 2 µM; EC50 (Sindbis virus): > 100 µM; EC50 [18]: > 4 µM; EC50 (Human respirovirus 3): > 100 µM; EC50 [19]: > 100 µM
4 | Nc1nc(CCc2ccccc2)c(Br)c(=O)[nH]1 | > 100 µM | > 100 µM | > 100 µM | > 100 µM | > 100 µM | > 100 µM | > 100 µM | > 100 µM | > 100 µM | > 100 µM | > 100 µM | > 100 µM | > 100 µM | > 100 µM | > 100 µM | > 100 µM | > 100 µM | > 100 µM | > 100 µM | > 100 µM | EC50 (Punta Toro virus): > 100 µM; EC50 [17]: > 100 µM; EC50 (Sindbis virus): > 100 µM; EC50 [18]: > 100 µM; EC50 (Human respirovirus 3): > 100 µM; EC50 [19]: > 100 µM
5 | Cc1cc(C)c(/C=C/c2nc(N)[nH]c(=O)c2Br)c(C)c1 | > 20 µM | 100 µM | 100 µM | > 20 µM | > 20 µM | > 20 µM | > 20 µM | 5.3 µM | 11 µM | > 20 µM | > 20 µM | 1.5 µM | 58 µM | > 20 µM | 2.5 µM | > 20 µM | 8.9 µM | > 20 µM | > 20 µM | > 20 µM | EC50 (Punta Toro virus): > 20 µM; EC50 [17]: > 20 µM; EC50 (Sindbis virus): > 20 µM; EC50 [18]: > 20 µM; EC50 (Human respirovirus 3): > 20 µM; EC50 [19]: > 20 µM
6 | COc1ccc(/C=C/c2nc(N)[nH]c(=O)c2Br)cc1OC | > 20 µM | > 100 µM | > 100 µM | > 100 µM | > 100 µM | > 100 µM | > 100 µM | > 100 µM | > 100 µM | > 20 µM | > 100 µM | > 100 µM | > 100 µM | > 100 µM | > 100 µM | > 100 µM | > 100 µM | > 100 µM | > 20 µM | 100 µM | EC50 (Punta Toro virus): > 100 µM; EC50 [17]: 45 µM; EC50 (Sindbis virus): > 100 µM; EC50 [18]: > 100 µM; EC50 (Human respirovirus 3): > 100 µM; EC50 [19]: > 100 µM
